Active and inactive are the calls of the source. No cut-off for these calls is given here.
Columns and labels:
[1] = molecular target: Signal transducer and activator of transcription 3 (Mus musculus) (UniProt P42227); assay: Inhibition of EGF-induced STAT3 phosphorylation in MEF assessed as reduction in STAT3 nuclear translocation preincubated overnight followed by EGF stimulation and measured after 30 mins by DAPI staining based immunofluorescence assay; conditions: dose 5-50 µM
How it was run: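 MEF cells (2000/well) were allowed to adhere for 24 h, then held overnight in serum-free medium with inhibitor doses. They were stimulated with full RPMI containing 100 nM EGF for 30 min, then fixed in 4% paraformaldehyde and permeabilized. Cells were immunostained for STAT3 (Alexa Fluor 488) with DAPI nuclear counterstain and nuclear STAT3 was quantified by imaging; three independent experiments.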

[2] = tested on: UO-31; assay: Anticancer activity against human UO-31 cells assessed as cell growth inhibition at 10 uM measured after 48 hrs by SRB assay relative to control; assay type: functional; conditions: read-out: GI
How it was run: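 NCI 60-cell-line screen. Cells in RPMI with 5% FBS were plated at 5,000–40,000 cells/well by doubling time and preincubated 24 h at 37 °C. Compound was added at a single 10 µM for 48 h, then cells were fixed with cold TCA (10% final) and stained with 0.4% SRB. Absorbance at 515 nm gave percent growth versus untreated control and time-zero cells.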

[3] = tested on: A-375; assay: Induction of ROS generation in human A-375 cells incubated for 18 hrs by DCFH-DA dye based flow cytometry; assay type: functional, cell-based; conditions: dose 10-25 µM
How it was run: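 A375 cells (1×10^6) were treated with DMSO, 10 or 25 µM for 18 h in full RPMI, then trypsinized and washed. They were loaded with 10 µM DCFH-DA (final) for 30 min at 37 °C in the dark. DCF fluorescence was read by flow cytometry (488 nm excitation, 535 nm filter).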

[4] = tested on: A-375; assay: Antiproliferative activity against human A-375 cells measured after 48 hrs by MTS assay; assay type: functional, cell-based
How it was run: (§1)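 Cells were exposed to a dose range of inhibitor for 48 h, and viability was read by MTS assay in triplicate. GI50 was taken as the concentration giving 50% growth inhibition, averaged from three independent experiments. A375 was cultured in RPMI-1640 with Glutamax. A549 and NCI-H157 were kept in RPMI-1640, and MIA PaCa-2 and U87-MG in DMEM.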

[5] = tested on: 451Lu; assay: Antiproliferative activity against human SB-590885-resistant 451Lu cells assessed as reduction in cell viability measured after 48 hrs by MTS assay; assay type: functional
How it was run: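 Melanoma lines were grown in RPMI-1640 with Glutamax at 37 °C and 5% CO2. The resistant 451 Lu-R and MEL 1617-R sublines were maintained with 1 µM PLX4720. Cells were incubated with vehicle or inhibitor over a dose range, and viability was read by MTS assay in triplicate.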

[6] = tested on: 451Lu; assay: Induction of apoptosis in human SB-590885-resistant 451Lu cells assessed as increase in cleaved PARP expression measured after 12 hrs by Western blot analysis; assay type: functional
How it was run: (§2)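 Sensitive and resistant 451 Lu cells were exposed to a dose range for 12 h before lysis. PARP, cleaved PARP and caspase-7 were detected by western blot against a vinculin loading control; repeated twice.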

[7] = molecular target: Tyrosine-protein kinase JAK2 (Homo sapiens) (UniProt O60674); assay: Inhibition of JAK2 phosphorylation in human MDA-MB-468 cells at 25 uM after 12 hrs by Western blotting analysis; assay type: cell-based
How it was run: (§3)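 Cells lysed in M-PER after 12 h drug exposure (overnight per text); 60 µg total protein run on 10% SDS-PAGE, transferred to PVDF, probed overnight at 4 °C with phospho-specific antibodies. Panel lines (U87-MG, MDA-MB-468, MIA PaCa-2, NCI-H157, A549) given 25 µM; A375 given 0, 5, 10, 25 µM. Actin and/or vinculin loading controls.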

[8] = molecular target: Proto-oncogene tyrosine-protein kinase Src (Homo sapiens) (UniProt P12931); assay: Inhibition of SRC phosphorylation in human U-87 MG cells at 25 uM after 12 hrs by Western blotting analysis; assay type: cell-based; how it was run: as §3
[9] = molecular target: T1, Signal transducer and activator of transcription 3 (Homo sapiens, UniProt P40763); assay: Inhibition of STAT3 phosphorylation at S727 residues in human A-375 cells at 5 to 10 uM after 12 hrs by Western blotting analysis; assay type: cell-based; conditions: dose 5-10 µM; how it was run: as §3
[10] = molecular target: Tyrosine-protein kinase JAK2 (Homo sapiens) (UniProt O60674); assay: Inhibition of JAK2 phosphorylation in human A549 cells at 25 uM after 12 hrs by Western blotting analysis; assay type: cell-based; how it was run: as §3
[11] = molecular target: T1, Signal transducer and activator of transcription 3; assay: Inhibition of STAT3 phosphorylation at S727 residues in human MDA-MB-468 cells at 25 uM after 12 hrs by Western blotting analysis; assay type: cell-based; how it was run: as §3
[12] = tested on: NCI-H157; assay: Antiproliferative activity against human NCI-H157 cells measured after 48 hrs by MTS assay; assay type: functional, cell-based; how it was run: as §1
[13] = tested on: 451Lu; assay: Induction of apoptosis in human SB-590885-resistant 451Lu cells assessed as increase in cleaved caspase-7 expression measured after 12 hrs by Western blot analysis; assay type: functional; how it was run: as §2
[14] = molecular target: T1, Signal transducer and activator of transcription 3; assay: Inhibition of STAT3 phosphorylation at Y705 residues in human A-375 cells at 5 to 10 uM after 12 hrs by Western blotting analysis; assay type: cell-based; conditions: dose 5-10 µM; how it was run: as §3
[15] = molecular target: Proto-oncogene tyrosine-protein kinase Src (Homo sapiens) (UniProt P12931); assay: Inhibition of SRC phosphorylation in human A549 cells at 25 uM after 12 hrs by Western blotting analysis; assay type: cell-based; how it was run: as §3
[16] = molecular target: T1, Signal transducer and activator of transcription 3; assay: Inhibition of STAT3 phosphorylation at Y705 residues in human U-87 MG cells at 25 uM after 12 hrs by Western blotting analysis; assay type: cell-based; how it was run: as §3
[17] = molecular target: T1, Signal transducer and activator of transcription 3; assay: Inhibition of IL-6 induced STAT3 activation in human A-375 cells preincubated for overnight followed by IL-6 addition and measured after 30 mins by Western blot analysis; assay type: cell-based
How it was run: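 A375 cells were held overnight in serum-free medium with inhibitor doses, then stimulated in full medium with 25 ng/mL IL-6 for 30 min. Lysates were immunoblotted for STAT3 pY705/pS727 and Cyclin D1.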

[18] = molecular target: T1, Signal transducer and activator of transcription 3; assay: Inhibition of STAT3 phosphorylation at Y705 residues in human MDA-MB-468 cells at 25 uM after 12 hrs by Western blotting analysis; assay type: cell-based; how it was run: as §3
[19] = tested on: 451Lu; assay: Induction of apoptosis in human SB-590885-sensitive 451Lu cells assessed as increase in cleaved caspase-7 expression measured after 12 hrs by Western blot analysis; assay type: functional; how it was run: as §2
[20] = tested on: MIA PaCa-2; assay: Antiproliferative activity against human MIA PaCa-2 cells measured after 48 hrs by MTS assay; assay type: functional, cell-based; how it was run: as §1

T1 sequence (P40763 whole entry): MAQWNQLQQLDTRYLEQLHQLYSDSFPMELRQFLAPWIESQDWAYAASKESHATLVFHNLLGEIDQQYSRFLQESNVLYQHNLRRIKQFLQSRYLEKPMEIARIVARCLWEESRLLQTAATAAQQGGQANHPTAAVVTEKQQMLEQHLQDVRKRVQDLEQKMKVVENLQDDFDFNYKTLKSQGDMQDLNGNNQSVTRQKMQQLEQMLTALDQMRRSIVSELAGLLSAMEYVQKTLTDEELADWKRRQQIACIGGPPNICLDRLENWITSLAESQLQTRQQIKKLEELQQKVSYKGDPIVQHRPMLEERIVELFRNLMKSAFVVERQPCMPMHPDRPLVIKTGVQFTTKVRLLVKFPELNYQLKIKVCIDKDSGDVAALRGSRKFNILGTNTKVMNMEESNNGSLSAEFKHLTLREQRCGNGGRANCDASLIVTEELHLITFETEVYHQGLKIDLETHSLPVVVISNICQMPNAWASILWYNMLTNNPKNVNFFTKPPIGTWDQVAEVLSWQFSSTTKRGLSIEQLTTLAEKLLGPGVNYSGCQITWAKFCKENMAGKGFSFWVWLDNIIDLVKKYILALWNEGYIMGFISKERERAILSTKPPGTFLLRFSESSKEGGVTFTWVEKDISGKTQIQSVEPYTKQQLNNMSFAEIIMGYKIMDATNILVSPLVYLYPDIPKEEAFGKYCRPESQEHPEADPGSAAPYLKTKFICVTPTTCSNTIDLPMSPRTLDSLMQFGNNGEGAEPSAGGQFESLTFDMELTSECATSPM
Sequence of Tyrosine-protein kinase JAK2 (Homo sapiens) (O60674 whole entry): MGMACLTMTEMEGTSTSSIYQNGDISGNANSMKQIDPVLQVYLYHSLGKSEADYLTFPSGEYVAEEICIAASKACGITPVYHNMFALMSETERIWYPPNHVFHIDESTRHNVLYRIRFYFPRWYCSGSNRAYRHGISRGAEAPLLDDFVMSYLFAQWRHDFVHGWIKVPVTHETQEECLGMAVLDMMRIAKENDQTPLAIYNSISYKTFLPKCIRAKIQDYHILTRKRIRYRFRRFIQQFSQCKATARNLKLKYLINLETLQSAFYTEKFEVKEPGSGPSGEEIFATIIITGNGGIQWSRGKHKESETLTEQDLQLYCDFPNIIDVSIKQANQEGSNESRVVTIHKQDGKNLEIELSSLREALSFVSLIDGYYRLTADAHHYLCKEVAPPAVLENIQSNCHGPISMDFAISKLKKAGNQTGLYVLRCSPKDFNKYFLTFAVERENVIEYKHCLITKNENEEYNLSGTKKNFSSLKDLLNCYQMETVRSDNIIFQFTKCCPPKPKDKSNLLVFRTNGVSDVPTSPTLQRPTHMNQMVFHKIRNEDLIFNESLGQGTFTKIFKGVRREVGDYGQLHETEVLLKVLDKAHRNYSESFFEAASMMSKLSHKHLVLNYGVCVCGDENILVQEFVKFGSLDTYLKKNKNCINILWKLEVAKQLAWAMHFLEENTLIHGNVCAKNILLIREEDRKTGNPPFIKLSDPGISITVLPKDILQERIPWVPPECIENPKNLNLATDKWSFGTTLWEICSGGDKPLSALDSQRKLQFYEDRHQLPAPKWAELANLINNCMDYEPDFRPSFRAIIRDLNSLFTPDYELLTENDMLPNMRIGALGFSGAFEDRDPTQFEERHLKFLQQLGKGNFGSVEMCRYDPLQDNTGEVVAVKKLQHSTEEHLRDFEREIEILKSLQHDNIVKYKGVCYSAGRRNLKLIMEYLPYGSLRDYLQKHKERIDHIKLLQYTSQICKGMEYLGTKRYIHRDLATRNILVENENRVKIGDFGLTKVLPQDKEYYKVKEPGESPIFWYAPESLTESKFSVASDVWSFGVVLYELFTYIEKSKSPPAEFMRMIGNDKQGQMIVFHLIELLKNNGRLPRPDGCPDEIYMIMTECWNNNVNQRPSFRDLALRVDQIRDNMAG
Sequence of Proto-oncogene tyrosine-protein kinase Src (Homo sapiens) (P12931 2-536 limits assumed): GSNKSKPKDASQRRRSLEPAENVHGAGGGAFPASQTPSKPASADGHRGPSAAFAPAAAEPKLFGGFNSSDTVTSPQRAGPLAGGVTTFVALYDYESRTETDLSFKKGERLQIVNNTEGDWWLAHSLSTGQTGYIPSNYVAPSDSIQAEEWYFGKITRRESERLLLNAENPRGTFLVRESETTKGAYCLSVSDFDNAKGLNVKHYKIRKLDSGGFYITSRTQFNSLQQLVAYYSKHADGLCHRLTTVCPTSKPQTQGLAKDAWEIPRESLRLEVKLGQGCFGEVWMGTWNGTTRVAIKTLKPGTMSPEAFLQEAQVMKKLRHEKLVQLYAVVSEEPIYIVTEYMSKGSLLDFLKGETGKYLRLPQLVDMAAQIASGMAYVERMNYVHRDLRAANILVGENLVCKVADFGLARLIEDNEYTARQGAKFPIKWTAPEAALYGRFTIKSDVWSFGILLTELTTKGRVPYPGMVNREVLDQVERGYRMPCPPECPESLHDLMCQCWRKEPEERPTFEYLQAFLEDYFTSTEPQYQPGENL
Sequence of Signal transducer and activator of transcription 3 (Mus musculus) (P42227 whole entry): as the sequence (P40763 whole entry) above, with E760D counted along it

Row | inhibition [1] | inhibition [7] | inhibition [8] | inhibition [9] | inhibition [10] | inhibition [11] | inhibition [14] | inhibition [15] | inhibition [16] | inhibition [17] | inhibition [18] | Structure (SMILES) | inhibition of growth at 10 µM [2] | Activity [3] | Activity [4] | Activity [5] | Activity [6] | Activity [12] | Activity [13] | Activity [19] | Activity [20]
1 | Dose-dependent effect | – | – | – | – | – | – | – | – | – | – | C=CCn1c(SCC(=O)Nc2ccc(/C(C)=N\O)cc2)nnc1-c1cc(-c2ccc(Cl)cc2)nc2ccccc12 | 100% | – | – | – | – | – | – | – | –
2 | – | inactive | inactive | Active | inactive | Active | Active | inactive | Active | Dose-dependent effect | Active | C=CCn1c(SCC(=O)Nc2ccc(/C(C)=N\O)cc2)nnc1-c1cc(-c2ccccc2)nc2ccccc12 | – | Dose-dependent effect | Active | Dose-dependent effect | Dose-dependent effect | Active | Dose-dependent effect | Dose-dependent effect | Active

Reference: ChEMBL document CHEMBL4715843, “NO-releasing STAT3 inhibitors suppress BRAF-mutant melanoma growth” (Eur J Med Chem, 2020)
